# Experiments:
# CCRF-CEM = test: Cytotoxicity against human CCRF-CEM cells after 72 hrs by MTT assay; type: functional
# In short: (§1)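 CCRF-CEM, HT-29, PC-3 and HTB-54 cells grown in RPMI 1640 with 10% foetal calf serum, 2 mM L-glutamine, penicillin/streptomycin, 10 mM HEPES (pH 7.4). Five concentrations, 0.01–100 μM, 72 h at 37 °C, 5% CO2; MTT read-out. GI50, TGI and LC50 versus untreated controls; at least 3 independent experiments in quadruplicate.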
# [1] = Cytotoxicity against human 184B5 cells after 72 hrs by MTT assay; type: cell-based; settings: for GI50 at 72 h: 184B5 cells; for LC50 / TGI: 184b5, 72 h
# In short: (§2)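 Non-malignant lines: 184B5 (normal breast) in Hams F-12/DMEM (50:50) with published supplements; BEAS-2B (bronchial epithelium) in Hams F-12/DMEM (50:50) with 10% foetal calf serum, 2 mM L-glutamine, penicillin/streptomycin. Compounds at five concentrations, 0.01–100 μM, 72 h, 37 °C, 5% CO2; MTT read-out. GI50, TGI, LC50 relative to untreated controls; ≥3 independent experiments in quadruplicate.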
# HT-29 = test: Cytotoxicity against human HT-29 cells after 72 hrs by MTT assay; type: functional; settings: HT-29, 72 h; in short: as §1
# MCF7 = test: Cytotoxicity against human MCF7 cells after 72 hrs by MTT assay; type: functional; settings: MCF7, 72 h; for CC50: read-out: LC50 (the source's name)
# In short: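 MCF-7 cells grown in EMEM with 10% foetal calf serum, 2 mM L-glutamine, 100 units/mL penicillin, 100 µg/mL streptomycin. Exposed to five concentrations between 0.01 and 100 μM for 72 h, 37 °C, humidified 5% CO2; MTT read-out. GI50, TGI, LC50 relative to untreated controls; ≥3 independent experiments in quadruplicate.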
# [2] = Cytotoxicity against human PC3 cells after 72 hrs by MTT assay; type: functional; settings: PC-3, 72 h; in short: as §1
# [3] = Cytotoxicity against human HTB-54 cells after 72 hrs by MTT assay; type: functional; settings: HTB-54, 72 h; for CC50: read-out: LC50 (the source's name); in short: as §1
# [4] = Cytotoxicity against human BEAS2B cells after 72 hrs by MTT assay; type: cell-based, BEAS-2B; settings: for GI50 at 72 h: BEAS2B cells; for LC50 / TGI: beas-2b, 72 h; in short: as §2
# [5] = Antioxidant activity assessed as ABTS radical scavenging activity by measuring Trolox equivalent antioxidant capacity after 6 mins; type: physicochemical; settings: 0.1 h
# In short: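 ABTS dissolved in deionized water at 1 mg/mL, oxidised to radical cation with potassium persulfate (2.45 mM final), kept overnight at room temperature in dark, then diluted with 50% ethanol to A741 = 0.700 ± 0.02. Compound (1 mg/mL ethanol stock) added 1:10 (0.1 mg/mL); A741 decrease read after 6 min against 50% ethanol blank. Trolox positive control; quadruplicate; TEAC from calibration curve.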
Compound,GI50 (CCRF-CEM),LC50 (CCRF-CEM),TGI (CCRF-CEM),GI50 at 72 h [1],LC50 [1],TGI [1],GI50 (HT-29),LC50 (HT-29),TGI (HT-29),GI50 (MCF7),TGI (MCF7),CC50 (MCF7),GI50 [2],LC50 (concentration causing 50% net cell kill) [2],TGI [2],GI50 [3],TGI [3],CC50 [3],GI50 at 72 h [4],LC50 [4],also measured
C=CCOC(=O)Nc1ccc([Se]C#N)cc1,9.2 µM,68.6 µM,38.1 µM,5 µM,53.8 µM,9.8 µM,24.5 µM,72.8 µM,48.6 µM,15 µM,43.1 µM,71.2 µM,17.6 µM,71.8 µM,44.7 µM,27 µM,50.1 µM,73.3 µM,21.4 µM,73.5 µM,TGI [4]: 47.4 µM
Cc1ccc(OC(=O)Nc2ccc([Se]C#N)cc2)cc1,17.4 µM,72 µM,44.7 µM,4.4 µM,46.9 µM,8.7 µM,8.8 µM,68.7 µM,38.8 µM,9.9 µM,39.9 µM,69.8 µM,7.6 µM,65.1 µM,32.3 µM,17.3 µM,44.2 µM,71.1 µM,5.6 µM,58.3 µM,TGI [4]: 15.3 µM
O=C(Nc1ccc([Se][Se]c2ccc(NC(=O)OCC3c4ccccc4-c4ccccc43)cc2)cc1)OCC1c2ccccc2-c2ccccc21,14.9 µM,71.4 µM,43.2 µM,6.5 µM,59.4 µM,19.7 µM,17.8 µM,80.3 µM,49 µM,22.6 µM,52.9 µM,83.3 µM,9.2 µM,70.3 µM,38.8 µM,36.8 µM,60.5 µM,84.3 µM,7.1 µM,64.1 µM,Activity [5]: 0.93 µg/µL; TGI [4]: 27.9 µM
O=C(Nc1ccc([Se][Se]c2ccc(NC(=O)OCC3=Cc4ccccc4S3(=O)=O)cc2)cc1)OCC1=Cc2ccccc2S1(=O)=O,2.3 µM,7.5 µM,4.9 µM,2.6 µM,7.5 µM,5 µM,3 µM,7.8 µM,5.4 µM,3.2 µM,5.7 µM,8.2 µM,3.8 µM,7.9 µM,5.8 µM,4.4 µM,6.3 µM,8.2 µM,3.5 µM,7.9 µM,Activity [5]: 5.78 µg/µL; TGI [4]: 5.7 µM
CCCOC(=O)Nc1ccc([Se]C#N)cc1,9.3 µM,68.8 µM,38.4 µM,3.7 µM,50.9 µM,9.1 µM,28.4 µM,75.4 µM,51.9 µM,8 µM,34.4 µM,67.5 µM,21.1 µM,73.8 µM,47.4 µM,28.9 µM,51.9 µM,74.9 µM,19.2 µM,73.5 µM,Activity [5]: 6.27 µg/µL; TGI [4]: 46.3 µM
COc1ccc(OC(=O)Nc2ccc([Se]C#N)cc2)cc1,13 µM,70 µM,41.5 µM,4.5 µM,59.6 µM,19.2 µM,13.6 µM,69.6 µM,41.5 µM,22.4 µM,48.2 µM,74.1 µM,7.5 µM,71.6 µM,44.6 µM,23.7 µM,48.5 µM,73.3 µM,25.2 µM,71.6 µM,Activity [5]: 2.58 µg/µL; TGI [4]: 48.4 µM
O=C(Nc1ccc([Se][Se]c2ccc(NC(=O)OCc3ccc([N+](=O)[O-])cc3)cc2)cc1)OCc1ccc([N+](=O)[O-])cc1,8.6 µM,68.1 µM,36.5 µM,6 µM,56.5 µM,13.8 µM,16.7 µM,75.9 µM,46.3 µM,20.6 µM,52.8 µM,85 µM,6.4 µM,69.2 µM,27.1 µM,31.8 µM,55.6 µM,79.4 µM,6.3 µM,61.6 µM,TGI [4]: 22.5 µM
O=C(Nc1ccc([Se][Se]c2ccc(NC(=O)Oc3ccc(F)cc3)cc2)cc1)Oc1ccc(F)cc1,8.7 µM,68.8 µM,37.6 µM,3.7 µM,47.8 µM,8.6 µM,18.5 µM,85.3 µM,51.9 µM,8 µM,33.7 µM,64.3 µM,4.9 µM,64.5 µM,31.3 µM,26.7 µM,51.8 µM,77 µM,0.7 µM,61.8 µM,TGI [4]: 23.5 µM
COc1cc([C@@H]2c3cc4c(cc3[C@@H](O[C@@H]3O[C@@H]5CO[C@@H](C)O[C@H]5[C@H](O)[C@H]3O)[C@H]3COC(=O)[C@H]23)OCO4)cc(OC)c1O [ETOPOSIDE],1.6 µM,,50.5 µM,,,,31.6 µM,,> 100 µM,19.9 µM,> 100 µM,> 100 µM,0.6 µM,,4 µM,,,,,,
N#C[Se]c1ccc(NC(=O)OCC2=Cc3ccccc3S2(=O)=O)cc1,3.3 µM,8.9 µM,6.1 µM,5.3 µM,59.7 µM,19.2 µM,26.1 µM,74.3 µM,50.2 µM,8.3 µM,34.9 µM,66.1 µM,6.3 µM,59.8 µM,21.3 µM,6.8 µM,26.9 µM,62.7 µM,7.7 µM,64.3 µM,Activity [5]: 1.92 µg/µL; TGI [4]: 29 µM
O=C(Nc1ccc([Se][Se]c2ccc(NC(=O)Oc3ccc(Cl)cc3)cc2)cc1)Oc1ccc(Cl)cc1,10.8 µM,76 µM,43.4 µM,2.5 µM,52.6 µM,8.9 µM,9.9 µM,76.9 µM,43.4 µM,12.4 µM,46 µM,79.6 µM,1 µM,82.6 µM,28.1 µM,28.6 µM,60.8 µM,93 µM,0.1 µM,64.7 µM,TGI [4]: 26.6 µM
N#C[Se]c1ccc(NC(=O)OCc2ccc([N+](=O)[O-])cc2)cc1,9.3 µM,68.8 µM,38.3 µM,6 µM,58.5 µM,18 µM,22.4 µM,71.9 µM,47.1 µM,11.8 µM,40.7 µM,69.5 µM,9 µM,67.6 µM,36.5 µM,22.9 µM,47.6 µM,72.4 µM,7.7 µM,65.8 µM,Activity [5]: 9.66 µg/µL; TGI [4]: 32.8 µM

# Source: ChEMBL document CHEMBL3399918, “In vitro radical scavenging and cytotoxic activities of novel hybrid selenocarbamates” (Bioorg Med Chem, 2015)
